For test [1], the target named is T1, Adenosine receptor A1 (Homo sapiens) (UniProt P30542).
T1 sequence (whole entry): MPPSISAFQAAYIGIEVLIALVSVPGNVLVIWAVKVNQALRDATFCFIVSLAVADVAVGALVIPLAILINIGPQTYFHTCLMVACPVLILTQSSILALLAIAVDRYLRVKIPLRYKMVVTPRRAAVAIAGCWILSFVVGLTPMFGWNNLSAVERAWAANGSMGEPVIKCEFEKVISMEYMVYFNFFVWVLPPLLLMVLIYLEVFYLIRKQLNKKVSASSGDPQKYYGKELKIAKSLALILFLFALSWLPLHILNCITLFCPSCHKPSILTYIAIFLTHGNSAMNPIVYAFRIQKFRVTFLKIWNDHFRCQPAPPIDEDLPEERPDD
The test can be described thus: Allosteric enhancer activity at recombinant human A1 adenosine receptor expressed in CHO cells assessed as change in forskolin-induced cAMP production at 10 uM after 6 mins by radioimmunoassay. The test is classed as functional, cell-based. In a few lines:
(§1)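 hA1CHO cells (about 8000 fmol/mg protein) thawed from low-passage stocks, grown in Ham's F-12 with 10% FBS and G-418, then plated 48 h. Test compound at 0.01, 0.1, 1 or 10 µM with CPA (0.05–0.1 nM) for 6 min at 36 °C. Stopped with HCl (final 50 mM). cAMP in acidified extracts measured by radioimmunoassay. Reference enhancer run in each experiment. Four experiments per concentration.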
(Cyclic AMP is a second messenger, typically raised through Gs and lowered through Gi signalling.)

In test [2] the target is T1, Adenosine receptor A1 (Homo sapiens). The test can be described thus: Allosteric enhancer activity at recombinant human A1 adenosine receptor expressed in CHO cells assessed as change in forskolin-induced cAMP production at 1 uM after 6 mins by radioimmunoassay. The test is classed as functional, cell-based. In a few lines:
as §1

The target is the same in test [3]. The test can be described thus: Allosteric enhancer activity at recombinant human A1 adenosine receptor expressed in CHO cells assessed as change in forskolin-induced cAMP production at 0.01 uM after 6 mins by radioimmunoassay. The test is classed as functional, cell-based. In a few lines: as §1
For test [4] the target is unchanged. The test can be described thus: Displacement of [3H]DPCPX from recombinant human A1 adenosine receptor expressed in CHO cells at 10 uM after 120 mins by scintillation counting. The test is classed as cell-based. Put shortly: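 Membranes from hA1CHO cells incubated with 1 nM [3H]DPCPX in 50 mM Tris–HCl pH 7.4 at 25 °C for 120 min. Compound added from a 100-fold DMSO stock, so 1% DMSO final, also present in controls. Bound ligand separated on GF/B filters and counted by scintillation. Result given as % of control specific binding.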
(In general: Loss of bound radioactivity is the signal in a displacement assay; it reports binding, not function.)

The target is the same in test [5]. The test can be described thus: Allosteric enhancer activity at recombinant human A1 adenosine receptor expressed in CHO cells assessed as change in forskolin-induced cAMP production at 0.1 uM after 6 mins by radioimmunoassay. The test is classed as functional, cell-based. In a few lines: as §1
For test [6] the target is unchanged. The test can be described thus: Binding affinity to recombinant human A1 adenosine receptor allosteric site expressed in CHO cells assessed as [3H]DPCPX Bmax shift at 10 uM after 90 mins relative to control. The format is cell-based. Put shortly: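 Saturation binding of [3H]DPCPX (0.05–20 nM) to hA1CHO membranes, run in triplicate, 90 min at 25 °C, in 50 mM Tris–HCl pH 7.4, with or without test compound at final 10 µM. Nonspecific binding taken with 1 µM DPCPX. KD and Bmax fitted by LIGAND. Shift is the fold of Bmax increase over control.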

The target is the same in test [7]. The test can be described thus: Binding affinity to recombinant human A1 adenosine receptor allosteric site expressed in CHO cells assessed as potentiation of CCPA-induced [3H]DPCPX displacement at 10 uM after 90 mins relative to control. The format is cell-based. Put shortly:
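Competition of CCPA (0.01 nM–1 µM) against 1 nM [3H]DPCPX on hA1CHO membranes, run in triplicate, 90 min at 25 °C, in 50 mM Tris–HCl pH 7.4, with or without test compound at 10 µM. Nonspecific binding taken with 1 µM DPCPX. Ki by Cheng–Prusoff. Shift = Ki(CCPA)/Ki(CCPA + 10 µM compound).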

Test [8] deals with Adenosine receptor A2a (Homo sapiens) (UniProt P29274). The test can be described thus: Displacement of [3H]ZM241385 from recombinant human A2A adenosine receptor expressed in CHO cells at 10 uM after 60 mins by scintillation counting. The test is classed as cell-based. Put shortly:
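Membranes from hA2ACHO cells incubated with 1 nM [3H]ZM 241385 in 50 mM Tris–HCl, 10 mM MgCl2, pH 7.4 at 4 °C for 60 min. Compound added from a 100-fold DMSO stock, 1% DMSO final, also in controls. Separated by GF/B filtration and counted by scintillation. Result given as % of control specific binding.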

Test [9] deals with T1, Adenosine receptor A1 (Homo sapiens). The test can be described thus: Binding affinity to recombinant human A1 adenosine receptor allosteric site expressed in CHO cells assessed as [3H]CCPA Bmax shift at 10 uM after 90 mins relative to control. The test is classed as cell-based. In a few lines:
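Saturation binding of [3H]CCPA (0.05–20 nM) to hA1CHO membranes. Membranes pretreated with adenosine deaminase 3 UI/mL for 30 min at 37 °C. Run in triplicate, 90 min at 25 °C, in 50 mM Tris–HCl pH 7.4, with or without test compound at final 10 µM. Nonspecific binding taken with 1 µM R-PIA. Bmax fitted by LIGAND. Shift is the fold of Bmax increase over control.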

Test [10] addresses T2, Adenosine receptor A3 (Homo sapiens) (UniProt P0DMS8).
T2 sequence (whole entry): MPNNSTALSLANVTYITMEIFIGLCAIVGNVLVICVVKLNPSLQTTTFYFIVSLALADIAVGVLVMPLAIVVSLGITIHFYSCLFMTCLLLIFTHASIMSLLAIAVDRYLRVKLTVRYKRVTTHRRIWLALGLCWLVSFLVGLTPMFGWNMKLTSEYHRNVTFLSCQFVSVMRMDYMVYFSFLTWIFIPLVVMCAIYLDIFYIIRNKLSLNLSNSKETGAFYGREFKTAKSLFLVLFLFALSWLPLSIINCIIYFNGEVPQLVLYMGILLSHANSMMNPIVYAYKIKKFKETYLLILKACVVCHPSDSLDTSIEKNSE
The test can be described thus: Displacement of [3H]MRE3008F20 from recombinant human A3 adenosine receptor expressed in CHO cells at 10 uM after 120 mins by scintillation counting. The test is classed as cell-based. Put shortly: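 Membranes from hA3CHO cells incubated with 2 nM [3H]MRE 3008F20 in 50 mM Tris–HCl, 10 mM MgCl2, 1 mM EDTA, pH 7.4 at 4 °C for 120 min. Compound added from a 100-fold DMSO stock, 1% DMSO final, also in controls. Separated by GF/B filtration and counted by scintillation. Result given as % of control specific binding.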

Adenosine receptor A2a (Homo sapiens), sequence (P29274 whole entry): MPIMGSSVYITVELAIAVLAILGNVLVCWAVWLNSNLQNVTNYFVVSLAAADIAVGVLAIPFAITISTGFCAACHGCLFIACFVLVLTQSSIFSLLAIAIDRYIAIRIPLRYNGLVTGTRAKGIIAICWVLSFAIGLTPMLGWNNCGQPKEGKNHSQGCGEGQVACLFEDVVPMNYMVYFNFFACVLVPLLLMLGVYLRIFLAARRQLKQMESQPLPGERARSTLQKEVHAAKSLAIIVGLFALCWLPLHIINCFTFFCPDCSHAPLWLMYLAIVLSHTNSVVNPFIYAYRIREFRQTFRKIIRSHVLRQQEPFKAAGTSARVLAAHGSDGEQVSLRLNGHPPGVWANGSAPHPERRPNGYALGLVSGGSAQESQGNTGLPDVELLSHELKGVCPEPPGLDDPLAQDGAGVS

Turning to `Nc1scc(CN2CCN(c3cccc(C(F)(F)F)c3)CC2)c1C(=O)c1ccc(Cl)cc1`, the Activity in test [1] is -80%; in [2], -72%; in test [3] it was -8.2%; in test [5], -30%. The inhibition (as a rule, how much of the control response was suppressed) is 0% in [4], 3% in test [8] and 0% in test [10]. The fold change (FC) in test [6] was 1; in test [7] it was 4.3; in test [9], 5.3.

Consider `Nc1scc(CN2CCN(c3cccc(F)c3)CC2)c1C(=O)c1cccc(C(F)(F)F)c1`, for which the Activity in [1] was -62%; in test [2], -35%; in [3], -11%; in test [5], -12%. Moreover, the inhibition in test [4], in test [8] and in [10] was 0% throughout. Besides, the fold change (FC) in test [6] is 1.1; in test [7] it was 4.7; in [9] it was 6.

On to `Nc1scc(CN2CCN(c3cccc(Cl)c3Cl)CC2)c1C(=O)c1ccc(Cl)cc1`, for which the Activity in test [1] was -77%; in test [2], -57%; in [3], 1%; in [5] it was 3.2%. The inhibition in [4] worked out at 2%; in [8], 1%; in test [10], 0%. Also, the fold change (FC) in [6] came to 1; in test [7], 3.5; in [9] it was 4.2.

Consider `Nc1scc(CN2CCN(c3ccccc3Cl)CC2)c1C(=O)c1ccc(Cl)cc1`, for which the Activity in [1] is -18%; in test [2], -5.2%; in test [3] it was -2.1%; in [5] it was 2%. Further, the inhibition is 2% in test [4], 1% in test [8] and 0% in test [10]. The fold change (FC) in test [6] stood at 0.9; in test [7], 1.4; in [9], 1.2.

In the case of `Nc1scc(CN2CCN(c3cc(F)ccc3F)CC2)c1C(=O)c1ccc(Cl)cc1`, the Activity in [1] is -80%; in test [2], -59%; in test [3], 3.1%; in [5], -13%. Moreover, the inhibition in [4] turned out to be 1%; in test [8] it was 0%; in test [10] it was 2%. In addition, the fold change (FC) in [6] came to 1; in [7], 3.8; in [9], 4.7.

With `Nc1scc(CN2CCN(c3ccc(C(F)(F)F)cc3)CC2)c1C(=O)c1cccc(C(F)(F)F)c1`, the Activity in [1] is -47%; in test [2], -27%; in [3], -12%; in [5] it was -11%. Besides, the inhibition in [4], in test [8] and in [10] was 0% each time. Moreover, the fold change (FC) in test [6] is 1; in test [7] it was 3.4; in [9] it was 4.4.

Regarding `Nc1scc(CN2CCN(Cc3ccc(Cl)cc3)CC2)c1C(=O)c1ccc(Cl)cc1`, the Activity is -82% in [1], -43% in test [2], -2.2% in test [3] and 4.2% in test [5]. The values for the inhibition in test [4], in [8] and in [10] were 0%, 1% and 0%, respectively. Moreover, the results for the fold change (FC) in test [6], in test [7] and in test [9] were 1, 3.7 and 4.5, respectively.

Take `Nc1scc(CN2CCN(c3ccccc3C(F)(F)F)CC2)c1C(=O)c1ccc(Cl)cc1`: the Activity in test [1] is -60%; in test [2], -39%; in [3], 0%; in test [5] it was -7.5%. The inhibition in test [4], in test [8] and in test [10] was 0% in each case. Also, the fold change (FC) was found to be 1 in test [6], 3.6 in [7] and 4.4 in [9].

On to `Nc1scc(CN2CCN(C3CCCCCC3)CC2)c1C(=O)c1ccc(Cl)cc1`, for which the Activity was -25% in test [1], 3.7% in test [2], 2.9% in test [3] and 13% in [5]. Moreover, the inhibition in [4], in test [8] and in [10] was 0% in each case. In addition, the fold change (FC) in test [6] came to 0.9; in test [7] it was 1.2; in test [9], 1.1.

In the case of `Nc1scc(CN2CCN(c3ccc([N+](=O)[O-])cc3)CC2)c1C(=O)c1ccc(Cl)cc1`, the Activity in test [1] is -17%; in test [2], -8.3%; in [3] it was -12%; in test [5] it was -13%. The inhibition in test [4] is 1%; in test [8] it was 1%; in test [10] it was 2%. Also, the fold change (FC) in [6] was 0.9; in [7], 4.2; in test [9], 1.1.

As for `Nc1scc(CN2CCN(c3cccc(F)c3F)CC2)c1C(=O)c1ccc(Cl)cc1`, the Activity in test [1] was -79%; in [2], -66%; in test [3], -13%; in test [5] it was -5.2%. Besides, the inhibition in test [4], in test [8] and in [10] was 0% each time. Moreover, the fold change (FC) in [6] was found to be 1; in [7], 4; in [9], 4.8.

As for `Nc1scc(CN2CCN(c3cc(Cl)ccc3Cl)CC2)c1C(=O)c1ccc(Cl)cc1`, the Activity in test [1] was -62%; in [2] it was -42%; in [3], 13%; in test [5] it was -6.2%. Besides, the results for the inhibition in test [4], in [8] and in [10] were 0%, 0% and 1%, respectively. Further, the fold change (FC) in [6] came out at 0.9; in test [7], 2.8; in [9] it was 3.2.

The values are drawn from ChEMBL document CHEMBL1932980, “Structure-activity relationships of 2-amino-3-aroyl-4-[(4-arylpiperazin-1-yl)methyl]thiophenes. Part 2: Probing the influence of diverse substituents at the phenyl of the arylpiperazine moiety on allosteric enhancer activity at the A₁ adenosine receptor” (Bioorg Med Chem, 2012).
